Most compounds without a hit are left out; they make up all but 2% or so of the library.
LEDGF integ inh – blockers of LEDGF/p75-dependent integrase strand transfer – biochemical, TR-FRET, high throughput, primary screen. HIV-1 integrase (with human LEDGF/p75). TR-FRET IN-LEDGF/p75 DNA integration, Eu/Cy5. inhibition, % at 3.7 µM. 370,000 compounds, 0.64% hits. AID 743269, 2014;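 active means inhibition above the screen-wide mean plus 3 SD, cut at about 13% in these data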;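 further: signal is the Cy5 over europium emission ratio at 671 and 618 nm; 0% = plate median of compound wells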
UHRF1 binding – UHRF1 methylated DNA binding inhibitors, primary screen, counter-screen for MBD2 inhibitor project, biochemical, TR-FRET, human UHRF1, single concentration. E3 ubiquitin-protein ligase UHRF1 (Homo sapiens), Q96T88. UHRF1 binding to methylated oligo. inhibition, % at 4.4 µM. 370,000 compounds, 0.75% hits; in the data active means inhibition above about 21%;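 further: UHRF1 SRA domain binding a hemimethylated CpG hairpin DNA probe; 0% = median of test compound wells and 100% = reference inhibitor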
ASAP1 GAP inh – inhibitors of human ASAP1 ArfGAP activity, primary screen, biochemical, fluorescence polarization; ASAP1-stimulated ARF1 GTP hydrolysis, GDP FP detection; inhibition, % at 16.5 µM; 360,000 compounds, 0.19% hits; in the data active means inhibition above about 25%;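 further: 0% = vehicle with enzyme and substrate and 100% = no enzyme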
MBD2 DNA inh – inhibitors of MBD2 binding to methylated DNA, primary screen, biochemical, TR-FRET, DNA-binding domain, human | Methyl-CpG-binding domain protein 2 (Homo sapiens), Q9UBB5 | MBD2 binding to methylated oligonucleotide | inhibition, % at 4.4 µM | 370,000 compounds, 0.31% hits; in the data active means inhibition above about 13%
Target sequence (Q9UBB5 whole entry, looked up, the tested form may be a part): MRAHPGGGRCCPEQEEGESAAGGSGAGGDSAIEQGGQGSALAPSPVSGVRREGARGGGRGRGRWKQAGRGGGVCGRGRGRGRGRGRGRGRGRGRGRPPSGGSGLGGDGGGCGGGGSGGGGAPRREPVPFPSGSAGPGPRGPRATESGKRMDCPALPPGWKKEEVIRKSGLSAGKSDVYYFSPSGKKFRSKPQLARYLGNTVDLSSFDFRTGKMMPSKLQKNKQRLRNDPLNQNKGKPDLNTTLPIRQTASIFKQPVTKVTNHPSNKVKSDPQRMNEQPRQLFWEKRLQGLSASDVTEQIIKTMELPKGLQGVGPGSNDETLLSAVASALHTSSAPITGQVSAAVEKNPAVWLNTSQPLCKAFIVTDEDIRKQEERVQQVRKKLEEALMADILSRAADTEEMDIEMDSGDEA
ARFGAP1 inh – inhibitors of rat ARFGAP1 GAP activity, primary screen, biochemical, fluorescence polarization, GDP tracer; Arfgap1-stimulated ARF1 GTP hydrolysis, GDP FP detection; inhibition, % at 16.5 µM; 360,000 compounds, 0.26% hits; AID 651572, 2012;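 active means inhibition above a per-plate limit, mean inhibition of low control wells plus 3 SD, cut at about 25% in these data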;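 further: 0% = DMSO wells with enzyme and 100% = wells lacking Arfgap1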
Target sequence (Q62848 1-136 limits assumed): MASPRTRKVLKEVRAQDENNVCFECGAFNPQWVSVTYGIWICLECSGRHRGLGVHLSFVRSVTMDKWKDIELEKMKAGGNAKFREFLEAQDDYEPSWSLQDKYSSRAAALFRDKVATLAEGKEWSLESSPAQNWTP
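Material – truncated rat Arfgap1 GAP domain · Buffer or medium – HEPES-based buffer, pH 7.5 · Reagent – human ARF1(Δ1-17)-GTP substrate · Dosing – 16.5 µM single point, 1.26% DMSO · Schedule – GTP hydrolysis reaction 2 h at 25 °C · Technique – GDP detection by fluorescence polarization · Benchmarks – No-Arfgap1 wells (100%) versus DMSO full-reaction wells (0%) · Repeats – single replicate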
TDP2 absorb – human TDP2 enzyme inhibitors, primary screen, biochemical, epi absorbance, recombinant enzyme. 370,000 compounds, 0.34% hits. inhibition, % at 12.8 µM. T5PNP hydrolysis, p-nitrophenol absorbance 415 nm;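 active means inhibition above the mean of all tested compounds plus 3 SD, set per campaign, cut at about 25% in these data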;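 further: 0% = DMSO with enzyme and 100% = buffer with substrate but no TDP2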
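System – recombinant human TDP2 · Amount – 120 nM TDP2 per well · Buffer or medium – Mg2+-containing Tris-HCl buffer, pH 7.5 · Reagent – T5PNP substrate, 5 mM · Dosing – 12.8 µM single point, 1% DMSO · Incubation – 2 h at 37 °C · Measured by – epi absorbance · Read-out basis – percent inhibition · Benchmarks – high control without enzyme, low control DMSO plus TDP2 · Repeats – singlicate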
Active calls of the source: *; x = no result given.

SMILES	LEDGF integ inh	UHRF1 binding	ASAP1 GAP inh	MBD2 DNA inh	ARFGAP1 inh	TDP2 absorb
CCOC(=O)c1c(N)sc(C(O)(C(F)(F)F)C(F)(F)F)c1-c1ccc(OC)cc1OC	-4.7	24.6*	11.9	-2.5	-9.5	-3.9
Nn1c(SCC(=O)N2CCCCC2)nnc1-c1ccncc1	-3.5	-1.8	5.6	-7.8	3.3	-6.2
Cc1ccc(C(=O)OCC(=O)NCCNC(=O)COC(=O)c2ccc(C)s2)s1	1.1	30.3*	0.3	-0.6	-7.5	7.5
Cc1cc(Oc2ccc(C#N)cc2)nc(N2CCOCC2)n1	1.2	20.7*	6.7	11.0	6.7	9.6
Cc1cc2c(NC(=O)CCCC(=O)O)cccc2nn1	0.7	-0.1	6.5	-0.9	-1.8	7.1
CCOc1cc(CNc2ccc3cn[nH]c3c2)ccc1OC	0.8	4.9	2.9	-1.1	4.8	29.9*
Cc1cc(NC(=O)CSc2nc3cc(Cl)ccc3o2)no1	-0.2	-0.4	-5.6	-0.7	-5.4	8.6
Cn1c(SC2CCCC2)nnc1-c1ccco1	-3.6	-0.3	x	1.0	x	-12.0
O=C(c1cc(-c2ccco2)nc2ccccc12)N1CCN(Cc2ccccc2)CC1	6.0	-1.2	5.4	0.8	-12.3	-4.4
CC(C)(C)c1ccc(OCCCN2CCCC2)cc1	-0.9	24.4*	3.0	3.2	2.1	-11.8
CC(Sc1nc2cc([N+](=O)[O-])ccc2n1-c1cccc(C(F)(F)F)c1)C(=O)NC(N)=O (centres undefined)	2.5	94.6*	-6.1	3.1	8.4	-3.3
CCOC(=O)c1ccc(NC(=O)C(=O)NCc2ccco2)cc1	2.6	24.4*	-14.4	0.7	2.4	12.1
C=CCN1C(=O)[C@@H](CC(=O)N2CCSCC2)[C@]2(C(=O)OC)CCCCC=C12	-1.4	4.3	x	-2.4	x	-3.6
COCCNC(=S)Nc1ccc(Cl)c(Cl)c1	5.1	8.9	2.5	0.5	11.8	-0.6
O=C(Nc1cccc(S(=O)(=O)N2CCOCC2)c1)c1ccc2ccccc2n1	-5.0	22.0*	9.0	0.7	-5.7	-16.3
O=C1CCC/C=C\C[C@@H](CC(=O)N(CCO)Cc2ccccc2)C(=O)N[C@H](c2ccccc2)CO1	1.6	22.1*	-8.4	4.6	0.3	7.7
CCOc1ccc(N(C)Cc2cc(=O)oc3ccc(OCC)cc23)cc1	-1.9	21.7*	5.6	2.9	17.2	-8.6
O=C(Cn1c(=O)n(Cc2ccco2)c(=O)c2c3c(sc21)CCCC3)Nc1ccccc1	3.4	3.0	10.9	5.5	3.4	0.9
COc1ccc(NC(=O)c2cccc(S(=O)(=O)N3CCN(c4ccccc4)CC3)c2)c(OC)c1	-1.4	21.7*	5.8	5.2	-0.9	4.0
CCCN(CC1CC1)C(=O)c1ccc(CNC(=O)c2cccc(Br)c2)cc1	-0.2	1.8	x	7.8	x	-0.8
CC1(C)CCc2c([nH]c3ccccc3c2=O)O1	-3.1	-1.3	-7.8	-3.1	-3.3	3.0
CCC[C@@H](/C=C/C(=O)OC(C)(C)C)Sc1ccc(OC)cc1	-6.0	-0.5	x	1.5	x	6.3
COCCNC(=O)COC(=O)c1cccnc1SC	2.2	27.2*	-13.6	-1.1	3.0	-1.6
CCC(=O)Nc1ccc(N2CCOCC2)c(S(=O)(=O)Nc2ccc(Cl)cc2)c1	1.6	45.1*	-6.7	-1.9	-9.6	3.8
O=C(CN1C(=O)/C(=C/c2ccco2)SC1=S)Nc1ccc(O)c(C(=O)O)c1	46.9*	58.4*	0.0	7.2	-2.7	4.0
SMILES	LEDGF integ inh	UHRF1 binding	ASAP1 GAP inh	MBD2 DNA inh	ARFGAP1 inh	TDP2 absorb
O=C(NCCc1ccccc1)OCc1cn(-c2ccccc2Cl)nn1	-4.7	1.1	x	1.1	x	1.5
O=C(COC(=O)c1ccccc1)Nc1cccc(S(=O)(=O)NC2=NCCCCC2)c1	-3.3	0.2	7.2	-3.2	6.0	4.7
CC(=O)Nc1ccc(NC(=O)COC(=O)c2n[nH]c3ccccc23)cc1	-0.4	32.2*	2.0	-2.1	2.1	1.1
NC(=O)C1CCN(C(=O)COc2ccc(S(=O)(=O)NC3CCCC3)cc2)CC1	2.2	-0.8	14.7	-1.3	-3.0	14.0
COc1ccc2nc(CCN(C)C(=O)C3CCC(=O)N(Cc4cccc(F)c4)C3)[nH]c2c1 (centres undefined)	-0.8	-3.5	-18.9	-7.5	5.8	-7.0
CCOc1ccccc1N(CC(=O)N(C)Cc1ccccc1)S(=O)(=O)c1ccccc1	4.3	22.6*	10.2	7.3	0.3	7.5
O=C1NC(=Nc2ccccc2Cl)S/C1=C\c1ccc(C(=O)O)cc1	1.5	0.1	-17.4	-0.4	1.5	1.0
CN1CC=C(c2ccccc2)N(c2ccccc2)C1=O	2.5	-1.0	x	-5.4	x	-1.3
O=C(CN1CCN(c2nc(-c3ccccc3)cs2)CC1)Nc1ccc(Cl)c(Cl)c1	-1.9	-0.9	x	2.2	x	12.0
CC(C(=O)OCC(=O)Nc1ccc2c(c1)OCO2)N1C(=O)c2ccccc2C1=O (centres undefined)	2.7	19.0	6.6	34.5*	-6.0	8.8
O=C(NCc1ccc(C(=O)NCC2CCCO2)cc1)c1cccc(Br)c1 (centres undefined)	-0.2	3.8	x	2.6	x	0.9
CCOC(=O)[C@]12CCCCC/C=C\1N(CCc1ccc(Cl)cc1)C(=O)[C@H]2CC(=O)NCC1CCCCC1	4.9	-0.5	x	0.4	x	-13.7
Cc1ccc2nc(-c3ccc(O)c(O)c3)cn2c1	23.4*	1.4	-1.4	-2.1	-6.5	2.9
CCc1ccc2nc(Nc3ccc(OC)cc3OC)c(C#N)cc2c1	10.5	22.3*	1.5	3.2	1.8	-10.3
CN1CCC(N[C@@H](Cc2ccccc2)C(=O)NCCCc2ccccc2)(C(=O)NCCc2c[nH]c3ccccc23)CC1	5.1	2.4	x	0.5	x	-8.6
O=C(Cc1nnc(NC(=O)c2ccccc2)s1)N/N=C/c1cccc(O)c1	1.9	-4.0	5.5	-3.7	-0.1	-0.4
CN1C2=N[C@@H](c3ccc(Br)cc3)CC(=O)N2/C(=C\c2ccccc2)[C@@H]1c1ccccc1	-4.6	-1.0	x	4.7	x	-2.4

Source: PubChem BioAssay (The Scripps Research Institute Molecular Screening Center)
